Measured values from paper PMC3023924 (Bioorganic & medicinal chemistry, 2010).
Counter-ions that a name gives are not always drawn.

Experiments:
[1] = target: T1, human dopamine transporter (hDAT) (Homo sapiens, UniProt Q01959); assay: [3H]-WIN-35,428 binding inhibition at hDAT N2A neuroblastoma cells; conditions: from Ki values
rDAT = conditions: pattern previously seen; cited from earlier work
rat striatal DAT = rat striatal DAT (Rattus norvegicus, UniProt P23977); assay: DAT photoaffinity labeling with [125I]-; assay type: binding; conditions: 30 nM [125I]-(±)-3a; 10 μM or 100 μM competitor; band density vs. control
Sequence of rat striatal DAT (P23977 whole entry): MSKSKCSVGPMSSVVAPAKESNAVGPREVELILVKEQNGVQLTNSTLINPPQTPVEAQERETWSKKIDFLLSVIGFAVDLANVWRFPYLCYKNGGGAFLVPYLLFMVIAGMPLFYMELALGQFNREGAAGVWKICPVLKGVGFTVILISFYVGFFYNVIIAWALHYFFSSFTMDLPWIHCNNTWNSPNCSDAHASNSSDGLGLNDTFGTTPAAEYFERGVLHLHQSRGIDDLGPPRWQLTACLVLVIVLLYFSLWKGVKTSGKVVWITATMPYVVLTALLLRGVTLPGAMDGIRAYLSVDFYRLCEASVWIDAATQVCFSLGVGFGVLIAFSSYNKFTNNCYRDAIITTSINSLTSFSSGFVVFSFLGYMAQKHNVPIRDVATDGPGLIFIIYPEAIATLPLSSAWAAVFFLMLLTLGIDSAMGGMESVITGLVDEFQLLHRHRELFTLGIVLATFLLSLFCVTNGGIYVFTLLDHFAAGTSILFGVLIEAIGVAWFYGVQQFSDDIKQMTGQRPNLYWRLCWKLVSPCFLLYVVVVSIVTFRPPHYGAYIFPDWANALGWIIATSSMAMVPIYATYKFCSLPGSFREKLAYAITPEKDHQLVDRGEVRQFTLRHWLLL

[2] = Storage stability of radioligand by HPLC; assay type: physicochemical; conditions: 20 weeks at −20 °C in the dark
Outline: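 The radioiodinated test compound was made by Chloramine-T iododestannylation and purified by reversed-phase HPLC (C-18, 8 × 100 mm, 6 μm; 3 mL/min; MeOH 35%/CH₃CN 35%/aqueous 30% with Et₃N 2.1% v/v and HOAc 2.8% v/v; radioactivity plus UV 254 nm detection). It was then trapped on a C-18 cartridge and eluted with MeOH. The storage period spanned more than two ¹²⁵I half-lives.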

6Xhis-hDAT = 6Xhis-hDAT (Homo sapiens, UniProt Q01959); assay: DAT photoaffinity labeling with [125I]-; assay type: binding; conditions: HEK hDAT cells; 30 nM, UV 254 nm, immunoprecipitation (not shown)
Sequence of 6Xhis-hDAT (Q01959 whole entry): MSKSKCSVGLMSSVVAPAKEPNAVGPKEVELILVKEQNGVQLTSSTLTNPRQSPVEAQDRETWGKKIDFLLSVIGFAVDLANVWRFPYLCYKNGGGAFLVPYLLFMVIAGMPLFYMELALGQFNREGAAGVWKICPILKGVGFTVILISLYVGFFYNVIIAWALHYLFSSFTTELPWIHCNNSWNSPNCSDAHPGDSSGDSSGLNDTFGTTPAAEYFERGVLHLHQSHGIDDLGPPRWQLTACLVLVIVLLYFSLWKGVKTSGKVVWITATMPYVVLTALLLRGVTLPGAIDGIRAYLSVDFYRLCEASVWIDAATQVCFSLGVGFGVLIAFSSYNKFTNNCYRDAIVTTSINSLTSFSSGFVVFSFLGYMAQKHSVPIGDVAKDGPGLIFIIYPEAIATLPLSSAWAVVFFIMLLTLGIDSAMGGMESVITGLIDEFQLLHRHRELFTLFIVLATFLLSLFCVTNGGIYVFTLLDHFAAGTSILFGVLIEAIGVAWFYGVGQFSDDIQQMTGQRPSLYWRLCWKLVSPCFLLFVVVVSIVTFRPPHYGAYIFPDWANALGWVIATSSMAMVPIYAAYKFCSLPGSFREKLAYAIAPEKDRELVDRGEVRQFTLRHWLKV

DAT = conditions: cited from earlier work; for IC50: read-out: DAT IC50 for inhibition of [3H]-WIN-35,428 binding
[3] = target: T1, human dopamine transporter (hDAT); assay: [3H]-dopamine uptake inhibition at hDAT N2A neuroblastoma cells; assay type: cell-based; conditions: Table 1
[4] = test system: adult attention-deficit hyperactivity disorder (ADHD); conditions: immediate-release and long-acting preparations; cited from earlier work

T1 sequence (Q01959 whole entry): as above

COC(=O)[C@H](c1cccc(I)c1)[C@H]1CCCCN1 (racemic) [(±)-1f, (±)-threo-3-Iodomethylphenidate Hydrochloride]
improvement in DAT affinity versus methylphenidate [1]: ~ 5.5 fold

Fc1ccc(C(OCCN2CCN(CCCc3ccccc3)CC2)c2ccc(F)cc2)cc1 [GBR-12,909]
comparison of binding and uptake inhibition values (rDAT): essentially the same value for binding and uptake inhibition

COC(=O)[C@H]1[C@@H](c2ccc(F)cc2)C[C@@H]2CC[C@H]1N2C [β-CFT, (−)-2-β-carbomethoxy-3-β-(4-fluorophenyl)tropane]
block of [125I]-(±)-3a incorporation into DAT (rat striatal DAT): 75–90%

COC(=O)C(c1ccc([125I])cc1)[C@H]1CCCCN1Cc1ccc(N=[N+]=[N-])cc1 (mixture of isomers) [[^125I]-(±)-3a, [^125I]-(±)-threo-N-(p-Azido-benzyl)-4-iodomethylphenidate]
radiochemical purity after storage [2]: about 80% | irreversible incorporation into DAT (labeled protein of ~80 kDa) (6Xhis-hDAT): demonstrating the incorporation of [^125I]-(±)-3a into the DAT

COC(=O)[C@H](c1ccc(I)cc1)[C@H]1CCCCN1 (racemic) [(±)-1b, (±)-threo-4-Iodomethylphenidate Hydrochloride]
higher DAT affinity versus methylphenidate (DAT; previous pharmacological results): ~ 6 fold | IC50 (DAT): 14 ± 0.1 nM | comparison of binding and uptake inhibition values [3]: essentially the same value for binding and uptake inhibition | improvement in DAT affinity versus methylphenidate [1]: approximately two-fold

CN1[C@@H]2CC[C@H]1C[C@@H](OC(c1ccccc1)c1ccccc1)C2 [benztropine]
comparison of binding and uptake inhibition values (rDAT): essentially the same value for binding and uptake inhibition
